Measured values from ChEMBL document CHEMBL1145455, “Cytotoxic withanolides from the flowers of Datura metel” (J Nat Prod, 2007).

What was measured:
Assay type in all cases: functional, cell-based
A549 = assay: Cytotoxicity against human A549 cells after 48 hrs; details: A549, 48 h
Method in brief: (§1)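 MTT colorimetric assay. Cells were kept in RPMI-1640 with 10% fetal bovine serum at 37 °C, 5% CO2, humidified. They were seeded at 6 × 10^4 cells/mL and allowed to attach for 24 h. Diluted samples were then added for 48 h. MTT (0.5 mg/mL) was added for 3 h, and optical density was read at 550 nm.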

K562 = assay: Cytotoxicity against human K562 cells after 48 hrs; details: K562, 48 h; method in brief: as §1
BGC-823 = assay: Cytotoxicity against human BGC823 cells after 48 hrs; details: BGC-823, 48 h; method in brief: as §1

C=C1C(=O)O[C@@H]2C[C@@]1(C)OC[C@H]2C1CC[C@H]2[C@@H]3C[C@H]4O[C@]45C[C@H](O)CC(=O)C5(C)[C@H]3CCC12C (stereo partly drawn)
IC50 (A549): 1700 nM | IC50 (K562): 460 nM | IC50 (BGC-823): 1000 nM

C=C1C(=O)O[C@@H]2C[C@@]1(C)OC[C@H]2C1CCC2C3C[C@H]4OC(=O)CC=CC4=C(C)C3CCC21C (stereo partly drawn) [1,10-SECO-WITHAMETELIN B]
IC50 (A549): > 10000 nM | IC50 (K562): > 10000 nM | IC50 (BGC-823): > 10000 nM

C=C1C(=O)O[C@@H]2C[C@@]1(C)OC[C@H]2C1CCC2C3C[C@H]4OC(=O)CC=CC4=C(C)C3C[C@@H](O)C21C (stereo partly drawn) [12BETA-HYDROXY-1,10-SECO-WITHAMETELIN B]
IC50 (A549): > 10000 nM | IC50 (K562): > 10000 nM | IC50 (BGC-823): > 10000 nM

COc1cccc2c1C(=O)c1c(O)c3c(c(O)c1C2=O)C[C@@](O)(C(=O)CO)C[C@@H]3O[C@H]1C[C@H](N)[C@H](O)[C@H](C)O1 [DOXORUBICIN]
IC50 (A549): 750 nM | IC50 (K562): 580 nM | IC50 (BGC-823): 350 nM

C=C1C(=O)O[C@@H]2C[C@@]1(C)OC[C@H]2C1CCC2C3C[C@H]4O[C@]45CC=CC(=O)C5(C)C3C[C@@H](O)C21C (stereo partly drawn) [WITHAMETELIN I]
IC50 (A549): 1200 nM | IC50 (K562): 50 nM | IC50 (BGC-823): 1300 nM

C=C1C(=O)O[C@@H]2C[C@@]1(C)OC[C@H]2C1CCC2C3C[C@@H](O)[C@@]4(O)CC=CC(=O)C4(C)C3C[C@@H](O)C21C (stereo partly drawn) [WITHAMETELIN J]
IC50 (A549): > 10000 nM | IC50 (K562): 2500 nM | IC50 (BGC-823): 5200 nM

C=C1C(=O)O[C@@H]2C[C@@]1(C)OC[C@H]2C1CCC2C3C[C@@H](O)C4=CC=CC(=O)C4(C)C3C[C@@H](O)C21C (stereo partly drawn) [WITHAMETELIN K]
IC50 (A549): 3500 nM | IC50 (K562): 120 nM | IC50 (BGC-823): 1900 nM

C=C1C(=O)O[C@@H]2C[C@]1(C)OC[C@H]2[C@H]1CC[C@H]2[C@@H]3CC=C4CC=CC(=O)[C@]4(C)[C@H]3C[C@@H](O)[C@]12C [WITHAMETELIN L]
IC50 (A549): 2000 nM | IC50 (K562): 550 nM | IC50 (BGC-823): 1600 nM

C=C1C(=O)O[C@@H]2C[C@@]1(C)OC[C@H]2C1CCC2C3CC=C4C=CCC(=O)C4(C)C3C[C@@H](O)C21C (stereo partly drawn) [WITHAMETELIN M]
IC50 (A549): > 10000 nM | IC50 (K562): > 10000 nM | IC50 (BGC-823): > 10000 nM

C=C1C(=O)O[C@@H]2C[C@@]1(C)OC[C@H]2C1CCC2C3C[C@H](O)[C@]4(O)CC=CC(=O)C4(C)C3CCC21C (stereo partly drawn) [WITHMETELIN O]
IC50 (A549): > 10000 nM | IC50 (K562): > 10000 nM | IC50 (BGC-823): > 10000 nM

CC1=C(CO[C@@H]2O[C@H](CO)[C@@H](O)[C@H](O)[C@H]2O)C(=O)O[C@@H]([C@@H](CO)C2CCC3C4C[C@@H](O)[C@@]5(O)CC=CC(=O)C5(C)C4CCC32C)C1 (stereo partly drawn) [WITHMETELIN P]
IC50 (A549): > 10000 nM | IC50 (K562): > 10000 nM | IC50 (BGC-823): > 10000 nM
